Tested on: Liver microsome
Test: Retention time in Sprague-Dawley rat liver microsomes treated with 100 uM cinobufagin at 37 degC after 30 mins by UFLC-DAD-ESI-MS analysis
Assay type: ADME
Conditions: 0.5 h
How it was run: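 Male Sprague-Dawley rat microsomes (0.3 mg/ml) were incubated with CB (100 µM) at 37°C for 30 min, with and without NADPH-generating system. Separation was on an ODS column at 40°C using an acetonitrile/0.5% formic acid water gradient at 0.4 ml/min, with DAD detection at 294 nm plus ESI-MS.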

Compound | Retention_time
CC(=O)O[C@H]1[C@H]2O[C@]23[C@@H]2CC[C@@H]4C[C@H](O)CC[C@]4(C)[C@H]2CC[C@]3(C)[C@H]1c1ccc(=O)oc1 | 10.59 min
C[C@]12CC[C@@H](O)C[C@H]1CC[C@@H]1[C@@H]2CC[C@]2(C)[C@@H](c3ccc(=O)oc3)[C@@H](O)[C@H]3O[C@]132 | 8.32 min
C[C@]12CC[C@H](O)C[C@H]1CC[C@@H]1[C@@H]2CC[C@]2(C)[C@@H](c3ccc(=O)oc3)[C@@H](O)[C@H]3O[C@]132 [DESACETYLCINOBUFAGIN] | 6.95 min

From ChEMBL document CHEMBL3526081 (Drug Metab Dispos, 2011)
